From ChEMBL document CHEMBL1121883, “1-(Naphthylalkyl)-1H-imidazole derivatives, a new class of anticonvulsant agents” (J Med Chem, 1981)
“And” between values parts separate entries of the source, which are not always exact repeats. Identical values can stand only once.

Assays:
Mus musculus [1] = experiment: Compound was evaluated for anticonvulsant activity by maximal electroshock assay(MES) in mice after po administration; 33-62; type: functional
Method in brief: (§1)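 Male Hilltop ICR-derived mice (19-30 g), groups of 8-10, given compound or aqueous vehicle orally. The transcorneal 60-Hz shock (50 mA, 0.2 s) followed a 30 min pretreatment and a wire-hang neurological check (10 s). ED50 and 95% confidence limits were obtained from quantal data by the Litchfield-Wilcoxon method.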

Mus musculus [2] = experiment: Protective index defined as ND50 (p.o.) divided by MES ED50(op); type: functional
Method in brief: (§2)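 Ratio of ND50 from the wire traction test to MES ED50, both measured by the same route (ip or oral) in the same animals. Quantal dose-response data for each were evaluated by Litchfield-Wilcoxon.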

[3] = Lethal dose was measured in mice after ip administration.; type: toxicity, organism-based; settings: mouse, in vivo
Method in brief: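 Male Simonsen ICR-derived mice (16-24 g), groups of three, given compound ip in increasing doses within a behavioral screen. Deaths counted on day 5, and LD50 estimated from 5-day survival. Quantal data analysed by the Litchfield-Wilcoxon method.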

Mus musculus [4] = experiment: Protective index is defined as ND50 (i.p.) divided by MES ED50(i.p.); type: functional; method in brief: as §2
Mus musculus [5] = experiment: Dose of compound causing a neurological deficit in 50% of mice after ip administration; 32-89; type: functional
Method in brief: (§3)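 Traction test in male Hilltop ICR-derived mice (19-30 g, groups of 8-10) just before electroshock, 15 min after ip or 30 min after oral dosing. Mice placed on a 16-gauge, 65-cm copper wire 40 cm above the table; deficit scored as failure to stay on for 10 s. ND50 with 95% limits by Litchfield-Wilcoxon.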

Mus musculus [6] = experiment: Dose causing a neurological deficit in 50% of mice following p.o. administration.; type: functional; method in brief: as §3
Mus musculus [7] = experiment: Dose of compound causing a neurological deficit in 50% of mice after po administration.; type: functional; method in brief: as §3
Mus musculus [8] = experiment: Dose of compound causing a neurological deficit in 50% of mice after ip administration; 41-246; type: functional; method in brief: as §3
Rattus norvegicus [9] = experiment: Dose of compound causing a neurological deficit in 50% of rat after ip administration.; type: functional
Method in brief: (§4)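 Rats (Simonsen Sprague-Dawley-derived, 80-110 g, groups of 8-10) placed on a suspended 16-gauge, 65-cm copper wire just before electroshock. Deficit scored as inability to remain for 8 s. Pretreatment was 15 min ip or 30 min oral. Quantal data analysed by Litchfield-Wilcoxon to give ND50 with 95% limits.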

Rattus norvegicus [10] = experiment: Dose of compound causing a neurological deficit in 50% of rat after po administration.; type: functional; method in brief: as §4
Mus musculus [11] = experiment: Compound was evaluated for anticonvulsant activity by maximal electroshock assay(MES) in mice after po administration; 15-26; type: functional; method in brief: as §1
Mus musculus [12] = experiment: Compound was evaluated for anticonvulsant activity by maximal electroshock assay(MES) in mice after ip administration; 8-13; type: functional
Method in brief: (§5)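 Male Hilltop ICR-derived mice (19-30 g), groups of 8-10, dosed ip with compound or aqueous vehicle. After 15 min pretreatment, a transcorneal 60-Hz, 50 mA shock was given for 0.2 s. Just before the shock, each mouse was tested on a horizontal wire (10 s). Quantal data were analysed by Litchfield-Wilcoxon to give ED50 with 95% confidence limits.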

Rattus norvegicus [13] = experiment: Compound was evaluated for anticonvulsant activity by maximal electroshock assay(MES) in rat after ip administration; 3.8-8.4; type: functional
Rattus norvegicus [14] = experiment: Compound was evaluated for anticonvulsant activity by maximal electroshock assay(MES) in rat after po administration; 15-36; type: functional
Method in brief: (§6)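 Male Simonsen Sprague-Dawley-derived rats, 80-110 g, groups of 8-10, dosed with compound or aqueous vehicle; pretreatment 15 min after ip or 30 min after oral dosing. Transcorneal electroshock, 150 mA, 60 Hz, 0.2 s, given after the wire test. ED50 with 95% confidence limits from quantal data by Litchfield-Wilcoxon.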

Mus musculus [15] = experiment: Compound was evaluated for anticonvulsant activity by maximal electroshock assay(MES) in mice after ip administration; 9-26; type: functional; method in brief: as §5
Mus musculus [16] = experiment: Dose of compound causing a neurological deficit in 50% of mice after ip administration; 17-61; type: functional; method in brief: as §3
Rattus norvegicus [17] = experiment: Compound was evaluated for anticonvulsant activity by maximal electroshock assay(MES) in rat after po administration.
Mus musculus [18] = experiment: Dose causing a neurological deficit in 50% of mice after ip administration.; type: functional; method in brief: as §3
Mus musculus [19] = experiment: Compound was evaluated for anticonvulsant activity by maximal electroshock assay(MES) in mice after po administration.; type: functional; method in brief: as §1
Rattus norvegicus [20] = experiment: Dose of compound causing a neurological deficit in 50% of rat after po administration.
Mus musculus [21] = experiment: Anticonvulsant activity in mouse maximal electroshock assay following i.p. administration.; type: functional; settings: ip; method in brief: as §5
Mus musculus [22] = experiment: Compound was evaluated for anticonvulsant activity by maximal electroshock assay(MES) in mice after ip administration; 27-41; type: functional; method in brief: as §5
Rattus norvegicus [23] = experiment: Compound was evaluated for anticonvulsant activity by maximal electroshock assay(MES) in rat after ip administration; 14-33; type: functional
Rattus norvegicus [24] = experiment: Dose of compound causing a neurological deficit in 50% of rat after ip administration; 119-211; type: functional; method in brief: as §4
Mus musculus [25] = experiment: Dose of compound causing a neurological deficit in 50% of mice after ip administration; 80-115; type: functional; method in brief: as §3
Mus musculus [26] = experiment: Compound was evaluated for anticonvulsant activity by maximal electroshock assay(MES) in mice after po administration; 55-125; type: functional; method in brief: as §1
Rattus norvegicus [27] = experiment: Compound was evaluated for anticonvulsant activity by maximal electroshock assay(MES) in rat after po administration; 30-125; type: functional; method in brief: as §6
Mus musculus [28] = experiment: Compound was evaluated for anticonvulsant activity by maximal electroshock assay(MES) in mice after ip administration; 31-39; type: functional; method in brief: as §5
Mus musculus [29] = experiment: Compound was evaluated for anticonvulsant activity by maximal electroshock assay(MES) in mice after ip administration; 14-24; type: functional; method in brief: as §5
Mus musculus [30] = experiment: Dose of compound causing a neurological deficit in 50% of mice after ip administration; 34-82; type: functional; method in brief: as §3
Rattus norvegicus [31] = experiment: Compound was evaluated for anticonvulsant activity by maximal electroshock assay(MES) in rat after po administration.; type: functional; method in brief: as §6
Mus musculus [32] = experiment: compound was evaluated for anticonvulsant activity by maximal electroshock assay(MES) in mice after po administration.; type: functional
Method in brief: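 Male Hilltop ICR-derived mice, 19-30 g, groups of 8-10, dosed orally with compound or aqueous vehicle. Transcorneal electroshock (50 mA, 60 Hz, 0.2 s) delivered 30 min after dosing, immediately after a wire-hang neurological test. ED50 with 95% confidence limits estimated from quantal data by Litchfield-Wilcoxon.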

Rattus norvegicus [33] = experiment: Compound was evaluated for anticonvulsant activity by maximal electroshock assay(MES) in rat after ip administration.

Compound: CC1(C)COC(Cn2ccnc2)(c2ccc3ccccc3c2)OC1.Cl
- ED50 (Mus musculus [1]): 47 mg/kg
- PI (Mus musculus [2]): >2.1
- LD50 [3]: > 100 mg/kg
- PI (Mus musculus [4]): 2
- ND50 (Mus musculus [5]): 52 mg/kg
- ND50 (Mus musculus [6]): >100 mg/kg

Compound: Cl.O=C(CCn1ccnc1)c1ccc2ccccc2c1
- ND50 (Mus musculus [7]): >100 mg/kg
- ND50 (Mus musculus [8]): 60 mg/kg
- ND50 (Rattus norvegicus [9]): >60 mg/kg
- ND50 (Rattus norvegicus [10]): >100 mg/kg
- PI (Mus musculus [2]): >5 and >4
- PI (Mus musculus [4]): 6 and >10
- ED50 (Mus musculus [11]): 20 mg/kg
- ED50 (Mus musculus [12]): 10 mg/kg
- ED50 (Rattus norvegicus [13]): 5.9 mg/kg
- ED50 (Rattus norvegicus [14]): 25 mg/kg

Compound: O=S(=O)(O)O.c1ccc(OC(Cn2ccnc2)c2ccc3ccccc3c2)cc1 (stereo not given)
- ED50 (Mus musculus [15]): 15 mg/kg
- ND50 (Mus musculus [16]): 32 mg/kg
- PI (Mus musculus [4]): 2.1

Compound: Cl.c1ccc2cc(CCn3ccnc3)ccc2c1
- ED50 (Rattus norvegicus [17]): 54 mg/kg
- ND50 (Mus musculus [18]): 31 mg/kg
- PI (Mus musculus [2]): >2.1
- LD50 [3]: > 100 mg/kg
- ED50 (Mus musculus [19]): 47 mg/kg
- PI (Mus musculus [4]): 1.4
- ND50 (Rattus norvegicus [20]): >100 mg/kg
- ED50 (Mus musculus [21]): 22 mg/kg
- ND50 (Mus musculus [6]): >100 mg/kg

Compound: c1ccc2cc(C3(CCn4ccnc4)OCCO3)ccc2c1
- ND50 (Mus musculus [18]): >100 mg/kg
- PI (Mus musculus [4]): >2.9
- ED50 (Mus musculus [22]): 35 mg/kg

Compound: OC(Cn1ccnc1)c1cccc2ccccc12 (stereo not given)
- ED50 (Rattus norvegicus [23]): 24 mg/kg
- ND50 (Rattus norvegicus [24]): 153 mg/kg
- ND50 (Mus musculus [25]): 89 mg/kg
- ND50 (Rattus norvegicus [10]): >300 mg/kg
- PI (Mus musculus [2]): >3.7 and >4.8
- ED50 (Mus musculus [26]): 82 mg/kg
- LD50 [3]: > 300 mg/kg
- PI (Mus musculus [4]): 2.6 and 6.4
- ED50 (Rattus norvegicus [27]): 62 mg/kg
- ED50 (Mus musculus [28]): 34 mg/kg
- ND50 (Mus musculus [6]): >300 mg/kg

Compound: COC(Cn1ccnc1)c1cccc2ccccc12 (stereo not given)
- PI (Mus musculus [4]): 2.7
- ED50 (Mus musculus [29]): 19 mg/kg
- ND50 (Mus musculus [30]): 51 mg/kg

Compound: O=C1NC(=O)C(c2ccccc2)(c2ccccc2)N1 [PHENYTOIN]
- ED50 (Rattus norvegicus [31]): 85 mg/kg
- ND50 (Rattus norvegicus [9]): >300 mg/kg
- ND50 (Rattus norvegicus [10]): >300 mg/kg
- ED50 (Mus musculus [32]): 22 mg/kg
- ND50 (Mus musculus [18]): >300 mg/kg
- LD50 [3]: > 300 mg/kg
- PI (Mus musculus [4]): >23.1
- ED50 (Rattus norvegicus [33]): 21 mg/kg
- ED50 (Mus musculus [21]): 13 mg/kg
- ND50 (Mus musculus [6]): >200 mg/kg
